Source: ChEMBL document CHEMBL3621120, “Discovery of ((4-(5-(Cyclopropylcarbamoyl)-2-methylphenylamino)-5-methylpyrrolo[1,2-f][1,2,4]triazine-6-carbonyl)(propyl)carbamoyloxy)methyl-2-(4-(phosphonooxy)phenyl)acetate (BMS-751324), a Clinical Prodrug of p38α MAP Kinase Inhibitor” (J Med Chem, 2015)
Converted amounts (≈) assume the structure as drawn.

Legend:
[1] = biological target: T1, Alkaline phosphatase, placental type (Homo sapiens, UniProt P05187); experiment: Stability assessed as human placental ALP-mediated drug degradation by measuring compound remaining level in pH 7.5 tris buffer at 10 uM incubated for 0.25 hrs in presence of HALT phosphatase inhibitor cocktail by LC/MS/MS method; assay type: ADME; conditions: pH 7.5, with HALT phosphatase inhibitor cocktail, read-out: Stability
Summary of the method: (§1)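 Human placental alkaline phosphatase (1 unit/mL) incubated with compound at 10 µM in 89 mM tris buffer, pH 7.5, 37 °C; reactions in triplicate started by compound addition, sampled at 0, 15, 30, 60 min. For inhibition, HALT phosphatase inhibitor cocktail (100x dilution) added before compound. Samples quenched into EDTA, acetonitrile added, centrifuged, remaining compound measured by LC/MS/MS.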

Cynomolgus monkey [2] = experiment: AUC in cynomolgus monkey assessed as plasma BMS-582949 level at 30 mg/kg, po dose equivalent to BMS-582949 after 24 hrs by LC/MS/MS method; assay type: ADME, organism-based, Macaca fascicularis; parameters: time < 24 hr, dose 30 mg/kg, route oral; conditions: in vivo
Summary of the method: (§2)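 Three overnight-fasted male cynomolgus monkeys (4.2-5.2 kg) given prodrug by oral gavage at 10 or 30 mg/kg, 5 mL/kg methocel suspension, one-week washout between doses. Femoral artery blood pre-dose and 0.25-24 h post-dose; plasma (centrifuged 4 °C) stored -20 °C and analysed by LC/MS/MS for parent.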

Rattus norvegicus [3] = experiment: Bioavailability in Sprague-Dawley rat assessed as plasma BMS-582949 level at 10 mg/kg, po dose equivalent to BMS-582949 after 24 hrs by LC/MS/MS method; assay type: ADME, organism-based; conditions: in vivo
Rattus norvegicus [4] = experiment: Cmax in Sprague-Dawley rat assessed as plasma BMS-582949 level at 100 mg/kg, po dose equivalent to BMS-582949 after 24 hrs by LC/MS/MS method; assay type: ADME, organism-based; parameters: dose 100 mg/kg, route oral; conditions: in vivo
[5] = biological target: T1, Alkaline phosphatase, placental type; experiment: Stability assessed as human placental ALP-mediated drug degradation by measuring compound remaining level in pH 7.5 tris buffer at 10 uM incubated for 0.5 hrs by LC/MS/MS method; assay type: ADME; conditions: read-out: Stability; summary of the method: as §1
Rattus norvegicus [6] = experiment: Cmax in Sprague-Dawley rat assessed as plasma BMS-582949 level at 1 mg/kg, po dose equivalent to BMS-582949 after 24 hrs by LC/MS/MS method; assay type: ADME, organism-based; parameters: dose 1 mg/kg, route oral; conditions: in vivo
Caco-2 = experiment: Drug level in apical side of human Caco2 cells incubated at 37 degC for 2 hrs; assay type: ADME, cell-based; conditions: caco-2, 2 h
Summary of the method: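 Compounds loaded on apical side of Caco-2 monolayers and incubated at 37 °C for 2 h; prodrug, intermediate and parent measured on apical and basal sides.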

[7] = biological target: T1, Alkaline phosphatase, placental type; experiment: Stability assessed as human placental ALP-mediated drug degradation by measuring compound remaining level in pH 7.5 tris buffer at 10 uM incubated for 0.25 hrs by LC/MS/MS method; assay type: ADME; conditions: read-out: Stability; summary of the method: as §1
Rattus norvegicus [8] = experiment: Cmax in Sprague-Dawley rat assessed as plasma BMS-582949 level at 10 mg/kg, po dose equivalent to BMS-582949 after 24 hrs by LC/MS/MS method; assay type: ADME, organism-based; parameters: dose 10 mg/kg, route oral; conditions: in vivo
[9] = Solubility of the compound in pH 6.7 solution at room temperature; assay type: physicochemical
Rattus norvegicus [10] = experiment: AUC in Sprague-Dawley rat assessed as plasma BMS-582949 level at 1 mg/kg, po dose equivalent to BMS-582949 after 24 hrs by LC/MS/MS method; assay type: ADME, organism-based; parameters: time < 24 hr, dose 1 mg/kg, route oral; conditions: in vivo
[11] = biological target: T1, Alkaline phosphatase, placental type; experiment: Stability assessed as human placental ALP-mediated drug degradation by measuring compound remaining level in pH 7.5 tris buffer at 10 uM incubated for 1 hr by LC/MS/MS method; assay type: ADME; conditions: read-out: Stability
Summary of the method: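 Human placental ALP at 1 unit/mL, test compound at 10 µM in 89 mM tris pH 7.5, 37 °C. Run in triplicate, started by adding compound. Aliquots taken at 0, 15, 30 and 60 min and quenched into 10 mM EDTA plus acetonitrile. After centrifugation at 4 °C, percent remaining measured by LC/MS/MS.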

Liver carboxylesterase [12] = biological target: T2, Liver carboxylesterase (Sus scrofa, UniProt Q29550); experiment: Stability assessed as porcine liver esterase-mediated drug degradation by measuring compound remaining level in pH 7.4 potassium phosphate buffer at 10 uM incubated for 1 hr by LC/MS/MS; assay type: ADME, tissue-based; conditions: pig, read-out: Stability
T2 sequence (Q29550 whole entry): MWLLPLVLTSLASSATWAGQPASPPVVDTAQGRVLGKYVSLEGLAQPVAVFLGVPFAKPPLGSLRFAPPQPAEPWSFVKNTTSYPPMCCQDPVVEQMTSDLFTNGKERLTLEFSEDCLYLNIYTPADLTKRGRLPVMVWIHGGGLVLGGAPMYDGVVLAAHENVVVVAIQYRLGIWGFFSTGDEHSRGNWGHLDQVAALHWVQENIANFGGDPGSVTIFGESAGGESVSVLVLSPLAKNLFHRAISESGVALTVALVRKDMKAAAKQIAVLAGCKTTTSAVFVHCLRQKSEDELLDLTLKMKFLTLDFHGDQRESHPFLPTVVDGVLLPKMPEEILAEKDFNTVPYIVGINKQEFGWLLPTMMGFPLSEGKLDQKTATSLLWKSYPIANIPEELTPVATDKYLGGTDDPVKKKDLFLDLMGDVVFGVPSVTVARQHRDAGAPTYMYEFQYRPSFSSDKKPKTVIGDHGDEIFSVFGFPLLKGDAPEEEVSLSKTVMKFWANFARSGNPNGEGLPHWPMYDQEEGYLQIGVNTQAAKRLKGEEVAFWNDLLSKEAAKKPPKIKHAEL
Summary of the method: (§3)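 Porcine liver esterase with substrate at 10 µM in 89 mM potassium phosphate pH 7.4, 37 °C. Reaction started by adding compound. Aliquots taken at 0, 15, 30 and 60 min and quenched with acetonitrile. After centrifugation at 4 °C, percent remaining quantified by LC/MS/MS.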

[13] = Stability in pH 7.4 solution assessed as half-life at 37 degC; assay type: physicochemical
Rattus norvegicus [14] = experiment: AUC in Sprague-Dawley rat assessed as plasma BMS-582949 level at 10 mg/kg, po dose equivalent to BMS-582949 after 24 hrs by LC/MS/MS method; assay type: ADME, organism-based; parameters: time < 24 hr, dose 10 mg/kg, route oral; conditions: in vivo
Rattus norvegicus [15] = experiment: Bioavailability in Sprague-Dawley rat assessed as plasma BMS-582949 level at 100 mg/kg, po dose equivalent to BMS-582949 after 24 hrs by LC/MS/MS method; assay type: ADME, organism-based; conditions: in vivo
Liver carboxylesterase [16] = biological target: T2, Liver carboxylesterase; experiment: Stability assessed as porcine liver esterase-mediated drug degradation by measuring compound remaining level in pH 7.4 potassium phosphate buffer at 10 uM incubated for 0.25 hrs by LC/MS/MS; assay type: ADME, tissue-based; conditions: pig, read-out: Stability; summary of the method: as §3
Cynomolgus monkey [17] = experiment: Bioavailability in cynomolgus monkey assessed as plasma BMS-582949 level at 10 mg/kg, po dose equivalent to BMS-582949 after 24 hrs by LC/MS/MS method; assay type: ADME, organism-based, Macaca fascicularis; conditions: in vivo; summary of the method: as §2
[18] = biological target: T1, Alkaline phosphatase, placental type; experiment: Stability assessed as human placental ALP-mediated drug degradation by measuring compound remaining level in pH 7.5 tris buffer at 10 uM incubated for 1 hr in presence of HALT phosphatase inhibitor cocktail by LC/MS/MS method; assay type: ADME; conditions: pH 7.5, with HALT phosphatase inhibitor cocktail
Summary of the method: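 Human placental ALP (1 unit/mL) with HALT phosphatase inhibitor cocktail at 100x dilution, added before the test compound (10 µM). Buffer 89 mM tris pH 7.5, 37 °C, triplicate. Sampled at 0, 15, 30 and 60 min, quenched with EDTA and acetonitrile, centrifuged, and percent remaining determined by LC/MS/MS.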

[19] = Solubility of the compound in pH 1.2 solution at room temperature; assay type: physicochemical

T1 sequence (P05187 whole entry): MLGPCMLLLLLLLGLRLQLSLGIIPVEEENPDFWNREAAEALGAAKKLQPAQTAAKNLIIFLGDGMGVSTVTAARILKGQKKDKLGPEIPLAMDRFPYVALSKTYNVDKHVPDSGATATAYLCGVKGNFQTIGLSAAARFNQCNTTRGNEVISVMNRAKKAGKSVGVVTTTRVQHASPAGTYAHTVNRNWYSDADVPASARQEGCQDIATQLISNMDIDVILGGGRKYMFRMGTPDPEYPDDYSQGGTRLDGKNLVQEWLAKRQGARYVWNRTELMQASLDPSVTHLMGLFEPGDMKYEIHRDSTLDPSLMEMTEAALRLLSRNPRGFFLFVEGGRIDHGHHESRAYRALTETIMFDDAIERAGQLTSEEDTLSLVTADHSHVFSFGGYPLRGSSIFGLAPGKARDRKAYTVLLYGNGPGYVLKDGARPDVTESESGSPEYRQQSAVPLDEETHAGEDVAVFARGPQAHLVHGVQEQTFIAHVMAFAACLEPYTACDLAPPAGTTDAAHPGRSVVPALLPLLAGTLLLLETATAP

- remaining at 0.25 h, 10 µM [1]: 100%
- AUC (Cynomolgus monkey [2]): 96 µM·h
- F (Rattus norvegicus [3]): 103%
- Cmax (Rattus norvegicus [4]): 122 µM
- remaining at 0.5 h, 10 µM [5]: 11.1%
- Cmax (Rattus norvegicus [6]): 0.4 µM
- Drug uptake (Caco-2): Active
- remaining at 0.25 h, 10 µM [7]: 12.5%
- Cmax (Rattus norvegicus [8]): 18 µM
- solubility [9]: 3030 µg/mL (≈ 4360 µM)
- AUC (Rattus norvegicus [10]): 3.1 µM·h
- remaining at 1 h, 10 µM [11]: 10.9%
- remaining at 1 h, 10 µM (Liver carboxylesterase [12]): 100%
- half-life [13]: 37 h
- AUC (Rattus norvegicus [14]): 78 µM·h
- F (Rattus norvegicus [15]): 115%
- remaining at 0.25 h, 10 µM (Liver carboxylesterase [16]): 100%
- F (Cynomolgus monkey [17]): 51%
- remaining at 1 h, 10 µM [18]: 64.5%
- solubility [19]: 100 µg/mL (≈ 144 µM)
SMILES: CCCN(C(=O)OCOC(=O)Cc1ccc(OP(=O)(O)O)cc1)C(=O)c1cn2ncnc(Nc3cc(C(=O)NC4CC4)ccc3C)c2c1C
